What all share (format): functional, cell-based
For one assay, the system named is SW480. The assay can be described thus: Cytotoxicity against human SW480 cells after 48 hrs by MTS assay. To be noted: SW480, 48 h. An outline of the steps:
(§1)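 Cells kept in RPMI 1640 with 10% FBS and 100 U/mL penicillin/streptomycin, 37 °C, 5% CO2. Seeded at 5 × 10^3/well with test samples at various concentrations for 48 h. MTS (5 mg/mL in PBS) added, 4 h more. Medium partly replaced by 20% SDS overnight to dissolve formazan. Absorbance read at 570 nm. IC50 calculated by Reed and Muench method. Cisplatin served as positive control.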
Background: Tetrazolium dyes change colour on reduction, which living cells bring about.

The nature of assay [1]: Cytotoxicity against human ECA109 cells after 48 hrs by MTT assay. To be noted: ECa-109, 48 h. An outline of the steps:
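Cells grown in RPMI 1640 with 10% FBS and 100 U/mL penicillin/streptomycin, humidified 5% CO2, 37 °C. Plated 5 × 10^3/well, exposed to test samples at various concentrations for 48 h. MTT then added in place of MTS, 4 h further. Formazan dissolved overnight in 20% SDS, A570 measured. IC50 by Reed and Muench method. Tanespimycin (17AAG) was the positive control.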

Another assay relates to SMMC-7721. The assay can be described thus: Cytotoxicity against human SMMC7721 cells after 48 hrs by MTS assay. To be noted: SMMC-7721, 48 h. An outline of the steps: as §1
For a further assay, the system named is MCF7. The assay can be described thus: Cytotoxicity against human MCF7 cells after 48 hrs by MTS assay. As to conditions: MCF7, 48 h. An outline of the steps: as §1
Another assay relates to A549. The assay can be described thus: Cytotoxicity against human A549 cells after 48 hrs by MTS assay. As to conditions: A549, 48 h. An outline of the steps:
as §1

A further assay relates to HL-60. The assay can be described thus: Cytotoxicity against human HL60 cells after 48 hrs by MTS assay. As to conditions: HL-60, 48 h. An outline of the steps: as §1

Some results are limits rather than exact numbers.

`COc1ccc2cc1Oc1ccc(cc1)C[C@H]1c3c(cc4c(c3Oc3cc5c(cc3OC)CCN=C5C2)OCO4)CC[N@@+]1(C)[O-]`: the IC50 (as a rule, the concentration at which inhibition is half-maximal) is greater than 10 µM in the assay with SW480; 10 µM in assay [1]; greater than 10 µM in the assay on SMMC-7721; greater than 10 µM in the assay on MCF7; greater than 10 µM in the assay on A549; greater than 10 µM with HL-60.
In the case of `COc1ccc2cc1Oc1ccc(cc1)C[C@H]1c3c(cc4c(c3Oc3cc5c(cc3OC)CCN[C@@H]5C2)OCO4)CCN1C`, the IC50 in the assay with SW480 was found to be 3.7 µM; in assay [1] it was 3.2 µM; in the assay on SMMC-7721, 4.8 µM; in the assay with MCF7 it was 2.3 µM; in the assay with A549, 3.7 µM; with HL-60, 2.8 µM.
As to `COc1ccc2cc1Oc1ccc(cc1)C[C@H]1c3c(cc4c(c3Oc3cc5c(cc3OC)CCN(C)[C@@H]5C2)OCO4)CCN1C` [CEPHARANTHINE], the IC50 in the assay on SW480 was 4.7 µM; in assay [1], greater than 10 µM; with SMMC-7721, 9.9 µM; in the assay with MCF7 it was 2.9 µM; in the assay on A549, 5 µM; with HL-60, 9.2 µM.
For `COc1ccc2cc1Oc1ccc(cc1)C[C@H]1c3cc(c(OC)cc3CCN1C)Oc1c(O)c(OC)cc3c1[C@H](C2)N(C)CC3` [FANGCHINOLINE], the IC50 in the assay on SW480 is greater than 10 µM; in assay [1], greater than 10 µM; in the assay with SMMC-7721, greater than 10 µM; with MCF7, 5 µM; in the assay on A549, greater than 10 µM; with HL-60 it was greater than 10 µM.
With `COc1ccc2cc1Oc1ccc(cc1)C[C@H]1c3c(cc(OC)c(O)c3Oc3cc4c(cc3OC)CCN(C)[C@@H]4C2)CCN1C` [HOMOAROMOLINE], the IC50 in the assay on SW480 was greater than 10 µM; in assay [1] it was greater than 10 µM; in the assay on SMMC-7721, greater than 10 µM; in the assay on MCF7, 9.5 µM; in the assay on A549, greater than 10 µM; in the assay on HL-60, greater than 10 µM.
For `C=CCNC1=C2C[C@@H](C)C[C@H](OC)[C@H](O)[C@@H](C)/C=C(\C)[C@H](OC(N)=O)[C@@H](OC)/C=C\C=C(/C)C(=O)NC(=CC1=O)C2=O` [TANESPIMYCIN], in assay [1], the IC50 was 1.1 µM.

Values taken from ChEMBL document CHEMBL2375340, “Cytotoxic bisbenzylisoquinoline alkaloids from Stephania epigaea” (J Nat Prod, 2013).
